Measurements published in ChEMBL document CHEMBL1124149 (1988).
Values after ≈ are worked out from the molar mass of the structure shown.

Test system: Vaccinia virus
Assay: In vitro minimum inhibitory concentration to inhibit VV-induced cytopathogenicity in PRK cells by 50%
Format: functional
Conditions: Orthopoxvirus vaccinia
Procedure, shortened: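 Antiviral read-out was virus-induced cytopathogenicity in primary rabbit kidney (PRK) cell cultures. The value is the compound concentration needed to reduce cytopathogenicity by 50%.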

Compound | MIC [µg/mL]
Cn1c(N)nc2c(ncn2COCCO)c1=O | > 400
Cc1cn2c([O-])c3c(nc2n1)[n+](COCCO)cn3C | > 400
Cc1cn2c(O)c3ncn(COCCO)c3nc2n1 | > 400
Cc1cn2c(=O)c3ncn(COCCO)c3nc2n1C | > 400
CNc1nc(O)c2ncn(COCCO)c2n1 | > 400
Cn1c[n+](COCCO)c2nc(N)nc([O-])c21.O=S(=O)(O)O | > 400
Nc1nc2c(ncn2COCCO)c(=O)[nH]1 [ACYCLOVIR] | 150 (≈ 666 µM)
